The values below come from ChEMBL document CHEMBL2150980 (Eur J Med Chem, 2012).

What is called Ki is the equilibrium dissociation constant of an inhibitor or competing ligand from its target. A low value points to higher affinity.

Structures are written as SMILES.

The target of the first assay is T1, Alpha-1B adrenergic receptor (Homo sapiens, UniProt P35368).
T1 sequence (P35368 whole entry): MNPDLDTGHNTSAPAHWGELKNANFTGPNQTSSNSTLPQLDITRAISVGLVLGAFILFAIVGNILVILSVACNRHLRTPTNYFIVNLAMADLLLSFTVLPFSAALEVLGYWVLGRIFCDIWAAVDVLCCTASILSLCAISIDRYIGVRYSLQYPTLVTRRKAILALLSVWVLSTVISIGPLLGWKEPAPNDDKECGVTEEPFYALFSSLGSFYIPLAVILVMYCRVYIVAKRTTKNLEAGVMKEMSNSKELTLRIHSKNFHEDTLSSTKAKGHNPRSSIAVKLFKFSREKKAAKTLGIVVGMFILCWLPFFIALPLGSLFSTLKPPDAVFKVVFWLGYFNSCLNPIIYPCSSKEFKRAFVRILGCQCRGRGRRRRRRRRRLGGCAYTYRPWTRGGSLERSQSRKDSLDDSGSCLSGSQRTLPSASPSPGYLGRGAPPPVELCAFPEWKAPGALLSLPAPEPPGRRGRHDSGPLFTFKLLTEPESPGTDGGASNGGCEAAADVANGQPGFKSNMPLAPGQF
Kind of assay: Displacement of [3H]prazosin from human cloned alpha1B adrenoceptor expressed in CHO cell membranes after 30 mins by liquid scintillation counter.
Conditions: not given
In general terms: Displacement assays read how much labelled ligand stays bound in the presence of the test substance.
`COc1cccc(OC)c1OCCNC[C@H]1COc2cccc(Cl)c2O1.Cl` gave a Ki of 2.19 nM.

As to `COc1cccc(OC)c1OCCNC[C@H]1COc2c(OC)cccc2O1.Cl`, the Ki is 447 nM.

`COc1cccc(OC)c1OCCNC[C@H]1COc2cccc(F)c2O1.Cl`: affinity was put at a Ki of 2.4 nM.

Regarding `COc1cccc(OC)c1OCCNC[C@H]1COc2cccc(OC)c2O1.Cl`, the Ki was 2.75 nM.

Compound `COc1cccc(OC)c1OCCNC[C@H]1COc2cccc(O)c2O1.Cl` had a Ki of 30.9 nM.

Another assay concerns the target T2, Alpha-1A adrenergic receptor (Rattus norvegicus, UniProt P43140).
T2 sequence (P43140 whole entry): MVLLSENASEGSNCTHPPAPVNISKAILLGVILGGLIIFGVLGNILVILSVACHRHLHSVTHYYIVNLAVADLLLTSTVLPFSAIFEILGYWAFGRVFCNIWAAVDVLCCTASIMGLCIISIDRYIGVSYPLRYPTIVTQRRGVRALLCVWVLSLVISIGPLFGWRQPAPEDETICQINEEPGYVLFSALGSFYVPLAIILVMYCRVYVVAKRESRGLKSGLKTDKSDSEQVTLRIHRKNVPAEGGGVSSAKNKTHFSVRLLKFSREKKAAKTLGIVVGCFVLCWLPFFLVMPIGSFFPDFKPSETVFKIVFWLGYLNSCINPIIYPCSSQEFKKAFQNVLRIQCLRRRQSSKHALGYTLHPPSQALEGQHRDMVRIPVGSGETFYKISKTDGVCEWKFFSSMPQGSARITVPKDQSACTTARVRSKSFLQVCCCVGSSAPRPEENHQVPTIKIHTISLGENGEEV
The assay is described as follows: Antagonist activity at alpha1A adrenoceptor in Sprague-Dawley rat prostate assessed as inhibition of noradrenaline-induced contractions after 30 mins. In kind it is functional, tissue-based, Prostate gland. Particulars: read-out: pA2 (converted). The essentials: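 Rat (200–250 g) prostatic strips, 8–10 mm × 1–2 mm, held at 2 g resting tension in modified Krebs (NaCl 118.0, KCl 4.7, CaCl2 2.5, MgSO4 1.18, NaHCO3 25.0, KH2PO4 1.18, glucose 5.5 mM).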
On to `COc1cccc(OC)c1OCCNC[C@H]1COc2cccc(Cl)c2O1.Cl`, for which the Kb is 0.912 nM.

As for `COc1cccc(OC)c1OCCNC[C@H]1COc2c(OC)cccc2O1.Cl`, the Kb is 39.8 nM.

With `COc1cccc(OC)c1OCCNC[C@H]1COc2cccc(F)c2O1.Cl`, the Kb was 1.2 nM.

Take `COc1cccc(OC)c1OCCNC[C@H]1COc2cccc(OC)c2O1.Cl`: the Kb was 2.82 nM.

As for `COc1cccc(OC)c1OCCNC[C@H]1COc2cccc(O)c2O1.Cl`, the Kb was 50.1 nM.

The next assay has as its target T3, Alpha-1D adrenergic receptor (Homo sapiens, UniProt P25100).
T3 sequence (P25100 whole entry): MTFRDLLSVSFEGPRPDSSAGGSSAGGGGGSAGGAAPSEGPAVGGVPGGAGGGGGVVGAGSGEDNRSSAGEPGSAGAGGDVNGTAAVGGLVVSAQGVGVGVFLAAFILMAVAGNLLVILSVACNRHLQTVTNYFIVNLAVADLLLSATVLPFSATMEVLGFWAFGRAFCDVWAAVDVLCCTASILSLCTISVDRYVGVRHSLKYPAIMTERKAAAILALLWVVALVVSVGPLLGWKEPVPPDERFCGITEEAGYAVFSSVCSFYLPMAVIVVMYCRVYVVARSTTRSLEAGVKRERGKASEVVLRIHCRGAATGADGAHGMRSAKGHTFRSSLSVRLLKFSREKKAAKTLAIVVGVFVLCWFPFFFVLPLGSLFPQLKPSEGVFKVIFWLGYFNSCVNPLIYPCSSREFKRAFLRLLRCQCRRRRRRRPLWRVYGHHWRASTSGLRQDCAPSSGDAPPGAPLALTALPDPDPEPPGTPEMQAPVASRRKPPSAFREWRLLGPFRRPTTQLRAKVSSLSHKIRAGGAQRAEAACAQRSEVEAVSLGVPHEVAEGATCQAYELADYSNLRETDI
Kind of assay: Displacement of [3H]prazosin from human cloned alpha1D adrenoceptor expressed in CHO cell membranes after 30 mins by liquid scintillation counter.
Conditions: not given
With `COc1cccc(OC)c1OCCNC[C@H]1COc2cccc(Cl)c2O1.Cl`, the Ki is 0.708 nM.

`COc1cccc(OC)c1OCCNC[C@H]1COc2c(OC)cccc2O1.Cl` gave a Ki of 79.4 nM.

Turning to `COc1cccc(OC)c1OCCNC[C@H]1COc2cccc(F)c2O1.Cl`, the Ki was 0.49 nM.

Take `COc1cccc(OC)c1OCCNC[C@H]1COc2cccc(OC)c2O1.Cl`: the Ki is 0.372 nM.

With `COc1cccc(OC)c1OCCNC[C@H]1COc2cccc(O)c2O1.Cl`, the affinity, expressed as Ki, was 8.91 nM.

A further assay addresses T4, Alpha-1D adrenergic receptor (Rattus norvegicus, UniProt P23944).
T4 sequence (P23944 whole entry): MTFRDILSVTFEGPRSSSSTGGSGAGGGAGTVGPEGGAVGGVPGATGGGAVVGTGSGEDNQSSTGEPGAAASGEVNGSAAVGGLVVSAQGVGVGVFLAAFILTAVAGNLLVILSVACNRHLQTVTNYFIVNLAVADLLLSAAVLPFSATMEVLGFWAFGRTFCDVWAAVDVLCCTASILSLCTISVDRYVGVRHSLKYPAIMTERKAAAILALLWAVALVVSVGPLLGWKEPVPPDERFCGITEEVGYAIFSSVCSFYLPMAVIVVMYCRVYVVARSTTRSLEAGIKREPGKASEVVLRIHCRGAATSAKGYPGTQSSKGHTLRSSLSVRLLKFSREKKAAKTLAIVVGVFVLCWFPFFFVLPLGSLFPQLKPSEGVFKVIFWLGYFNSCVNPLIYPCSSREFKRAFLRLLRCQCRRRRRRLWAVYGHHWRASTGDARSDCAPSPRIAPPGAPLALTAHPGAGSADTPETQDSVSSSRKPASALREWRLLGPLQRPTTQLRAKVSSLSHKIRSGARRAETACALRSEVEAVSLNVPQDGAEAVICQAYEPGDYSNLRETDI
The assay is described as follows: Antagonist activity at alpha1D adrenoceptor in Sprague-Dawley rat thoracic aorta assessed as inhibition of noradrenaline-induced contractions after 30 mins. In kind it is functional, tissue-based. To be noted: read-out: pA2 (converted).
For `COc1cccc(OC)c1OCCNC[C@H]1COc2cccc(Cl)c2O1.Cl`, the Kb is 3.02 nM.

On to `COc1cccc(OC)c1OCCNC[C@H]1COc2c(OC)cccc2O1.Cl`, for which the Kb is 5.75 nM.

In the case of `COc1cccc(OC)c1OCCNC[C@H]1COc2cccc(F)c2O1.Cl`, the Kb was 9.33 nM.

`COc1cccc(OC)c1OCCNC[C@H]1COc2cccc(OC)c2O1.Cl`: the Kb was 11.7 nM.

As for `COc1cccc(OC)c1OCCNC[C@H]1COc2cccc(O)c2O1.Cl`, the Kb is 51.3 nM.
